# In the RNAGym collection of RNA variant scans (doi:10.1126/science.aae0568):
# Fewer inactive variants are shown than the library holds.
# B1: tRNA (parent)
# chain: GUUCCGUUGGCGUAAUGGUAACGCGUCUCCCUCCUAAGGAGAAGACUGCGGGUUCGAGUCCCGUACGGAACG
# Variants of: B1
# Assay: yeast fitness relative to wild type (ratio to wild type); higher = fitter; tRNA-Arg(CCU), competitive growth, 37 C, YPD
# Summary of the method: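 A pool of Saccharomyces cerevisiae strains, each with a tRNA-Arg(CCU) gene variant at the native genomic locus, was competed in YPD at 37°C for 24 hours across six parallel replicates. The variants had been chemically synthesised at a 3% per-site mutation rate over 69 sites, and gene amplicons before and after competition were read by 100-nucleotide paired-end sequencing. Darwinian fitness relative to wild type rested on changes in genotype frequencies. Genotypes required ≥ 100 starting reads, and estimates < 0.5 were set to 0.5.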
row,Variant,yeast fitness
1,C22U A40G G63C,0.531
2,C11G C30U C31A A40U C49A,≤ 0.5
3,U13A A15G C22G U28A,0.619
4,C29G A45G,0.609
5,G23A C27U,0.706
6,A15G A37G G38A A45U,0.507
7,G63A A65C,0.942
8,G12A U16G C49U G63A,0.705
9,C24G G25C C30G U32C G67C,≤ 0.5
10,G25C U26G C46G C62G,≤ 0.5
11,U3G C5U U26A,≤ 0.5
12,G41C A69U A70U,0.629
13,U35A U54C C61G,0.645
14,A40C C60A,0.654
15,G17A C22U U28C U54G A57C,≤ 0.5
16,U19C A65U,1.07
17,C11G A15G C22A U26A A40U U54C C62A,≤ 0.5
18,C22G C30A C66A,≤ 0.5
19,G17A A37C G52A G56A G63C,≤ 0.5
20,U28C C55U G67C,0.557
21,U2A G10A A20U C22G G44C C61G,0.502
22,U2A U13A U35G U64A A65C,≤ 0.5
23,C5G C11U,0.886
24,A20G C31U A36C C61U A65C,≤ 0.5

row,Variant,yeast fitness
1,U7A C33U G51C,0.559
2,G9A A65C,0.93
3,A14U U59G A65U,0.547
4,C11G A36C C46U,≤ 0.5
5,A57U G63C U64A A70U,0.646
6,U2C C61G A65U,0.547
7,G18C C29G A36C G44C G50A,0.526
8,C4A U7C C24G C61A C66U,≤ 0.5
9,A21U U35C G44A G48C C55G A69U,≤ 0.5
10,G10A U26A C66U,0.537
11,A15G U28C U35A G38A C46G,0.552
12,G10A G41A C49U U53A C66G,0.537
13,U7A C27U,0.666
14,C30U A70C,0.869
15,C4G G17C A43C G51A,≤ 0.5
16,G50C C55G C60A,0.63
17,A42C C46G C66A,0.552
18,U8A C11U C31G G38C A40C G56A,≤ 0.5
19,C11A A15U A20C C34G C66U,≤ 0.5
20,C31U C60U C61G,≤ 0.5
21,A45C U64C A65C,0.965
22,C31U C49A,0.783
23,C5A U13C G18A C31G C46U,≤ 0.5
24,U8G A21C G50A G56A,≤ 0.5

row,Variant,yeast fitness
1,G25A U32A U53A,≤ 0.5
2,C46G C66G,0.986
3,A15G U54A A70U,0.564
4,G48A C55U A57G G68C,≤ 0.5
5,G10A G12A G52A C66U,≤ 0.5
6,G18C C62G C66A,≤ 0.5
7,U2C U13C C61G,≤ 0.5
8,U28A A42G U64A,≤ 0.5
9,C29A G67A,0.605
10,G17A C31U A70C,0.658
11,C11U G25A C62G,0.569
12,U2G A14C A42C,≤ 0.5
13,A43G A57C A65U,0.511
14,C11U U32C C33U C62U A65G,≤ 0.5
15,A45G C60U,0.743
16,G25C C29U A65C A70U,≤ 0.5
17,G17C A21G U26G,≤ 0.5
18,C11U C27G C31G G39C G56A C61A A69G,0.641
19,C30A A37C G41A A43U G44C A70G,≤ 0.5
20,C11A U28A C61G C62G,0.556
21,C24G C30U C46A,0.616
22,U8C U13A U32C A69U,0.677
23,C5U U8C C27U G48A C62A C66U,≤ 0.5
24,G18C A42C A43C C66G,≤ 0.5

row,Variant,yeast fitness
1,C5U U28C C29G,≤ 0.5
2,C33U C34U G38A G51A C55A A65U,0.566
3,C4A G10A G23A,≤ 0.5
4,C22G U32C A37G,0.559
5,C5U U7A C30A G58C,0.543
6,A21U C33G A57C,≤ 0.5
7,G9A A42G C62A,≤ 0.5
8,U7A C11G A36U C49U,≤ 0.5
9,G23C G39C A70U,≤ 0.5
10,U8A A40G A42U A45U U59G,≤ 0.5
11,U7G G9C G50C,0.668
12,C11A A20U C29U C33G,0.578
13,U7C U16A U28A,≤ 0.5
14,U16A C30G C34G A42U G52A A57C A65G,≤ 0.5
15,U8C G18C C27A C33U A65C A69C,≤ 0.5
16,G10C C11U A20C A57U,≤ 0.5
17,G6A U28C C61U,0.628
18,A15C G38C C49G G68C,≤ 0.5
19,C5A G10A A21C C24A A65C,≤ 0.5
20,C11U G12A C24U C34G,≤ 0.5
21,G12A G52C,0.668
22,C4A G6C C55U G68C,≤ 0.5
23,A57C U59C,0.613
24,A21C U28C A45G,0.603

row,Variant,yeast fitness
1,G10C C29G A40U C49G,≤ 0.5
2,C24U C27G G63A,0.536
3,U16G G68A,0.967
4,C5G C11A U19C A20C C33A C61G C66U A69U,≤ 0.5
5,C11A C34U A42G,≤ 0.5
6,G9A A40U A65U,0.718
7,A37C A43C A65C,0.612
8,G12A C49U G58A,0.7
9,U7G G9A C31G C33U A36G,≤ 0.5
10,C31G C34U A40C,0.526
11,G52A A57G G58A,0.565
12,U2G C31G G39C C60A,≤ 0.5
13,C24U U32G G51A,≤ 0.5
14,G6C A42U C61A U64A A69U,≤ 0.5
15,C46U C66A,0.853
16,C24G A36U,≤ 0.5
17,C31U G48A C61U A65C,≤ 0.5
18,A15U A20G C55U G63C,≤ 0.5
19,G9C A37G G68A,≤ 0.5
20,A21U A45U,0.676
21,C30G A45C C46U,0.612
22,A14C U16A C66U,≤ 0.5
23,C5A U19C G50A C55A C66A,≤ 0.5
24,C31U C34G G67A,0.539

row,Variant,yeast fitness
1,A15U A45C C46A C66U,≤ 0.5
2,C4G U26C A40U C49U,≤ 0.5
3,C60A C66U G68C,≤ 0.5
4,A15U C30G,≤ 0.5
5,C11U U26A A36U A65U,≤ 0.5
6,C11U C34G A37U,≤ 0.5
7,A45C U53C,0.823
8,G9C C11G C24U C31U U59A A70C,0.563
9,U35C A42C G50A,≤ 0.5
10,G6C U32A G41A C46U,≤ 0.5
11,U47A G67A,0.765
12,U8C C30G C31G U54C C61G,≤ 0.5
13,C4A A20C G50C A65C,≤ 0.5
14,C5U A45C G63C,≤ 0.5
15,U19A C30U G38C U53G,≤ 0.5
16,U16C U47A G52A,≤ 0.5
17,C5U U7C U26C U28C C29G C34A,0.659
18,C22G A36C G48A C61A C66U,≤ 0.5
19,U7A G23A G68U,≤ 0.5
20,C11U U13A G48A,0.59
21,C5U U16G A43U G58A,≤ 0.5
22,G17C A20U C33G A70U,≤ 0.5
23,C5U U35G A65U,0.576
24,U3G A45C G63A A69U,0.831

row,Variant,yeast fitness
1,G18C C66U,0.59
2,U26A A42G U47C G63A,0.519
3,A20U C24G C31G G52A C55G C61U,≤ 0.5
4,C5U G51A G56A A65C,≤ 0.5
5,A20C C24G C29G A37G C66G,≤ 0.5
6,U3A G9A A14C C55G,≤ 0.5
7,C4U U28C A36C G51A C66A,≤ 0.5
8,G10A G39C A70G,0.589
9,A40G G41A C55U,≤ 0.5
10,C31A G56A A65G C66A G68C,0.562
11,A14C C22U C24U U53A,≤ 0.5
12,A40C G48A C60G,0.683
13,C30A A37G A57G,≤ 0.5
14,U19G A57G,0.611
15,C5G C22U C62A A65C,≤ 0.5
16,U3C C33A C61G,0.731
17,C30G C33U,0.555
18,G44U A70C,0.813
19,C5A A15G C31U,0.657
20,U2G A65C,0.897
21,C30G U32G C46G C66U,≤ 0.5
22,C4A G23A C29U C34G G38C U54A A57C,0.602
23,G12A C24A A36C C61U G67U,0.615
